Source: ChEMBL document CHEMBL4196166 (J Med Chem, 2018)
Calls of active or inactive are those of the source. The rule behind the calls is not given here.

Legend:
[1] = molecular target: Urokinase-type plasminogen activator (Homo sapiens, UniProt P00749); assay: Inhibition of human kidney uPA using Z-Gly-Gly-Arg-AMC as substrate measured over 15 mins by fluorescence assay
Homo sapiens = assay: Antimetastatic activity against human PSC xenografted in BALB/c nu/nu mouse co-implanted with human AsPC1 cells assessed as reduction in metastasis lesions in liver at 75 mg/kg, po administered twice per week via gavage measured after 28 days post first dose by microscopic analysis; format: functional, organism-based
How it was run: (§1)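 Female athymic BALB/c nu/nu mice, 6–8 weeks old. 1×10^6 AsPC-1 and 1×10^6 human pancreatic stellate cells in 50 µL PBS injected into the pancreatic tail. Treatment randomized on day 7 (n = 4/group) for 4 weeks: 10 mg/kg/day ip in 50 mM sodium acetate pH 5.5/10% DMSO/1% Kolliphor HS-15, or gemcitabine 75 mg/kg by oral gavage twice weekly, or vehicle. At kill, liver scored for visible macrometastases, fixed in formalin, and 4 µm sections stained with H&E. Chi-square test.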

ASPC1 = assay: Antimetastatic activity against human AsPC1 cells xenografted in BALB/c nu/nu mouse co-implanted with human PSC assessed as reduction in metastasis lesions in liver at 75 mg/kg, po administered twice per week via gavage measured after 28 days post first dose by microscopic analysis; format: functional, organism-based; how it was run: as §1
[2] = molecular target: T1, Epithelial sodium channel subunit alpha (Homo sapiens, UniProt P37088); assay: Inhibition of S-3969-stimulated recombinant human ENaC alpha subunit expressed in HEK293 cells at 10 uM preincubated for 5 mins followed by S-3969 stimulation by FLIPR assay; format: cell-based; settings: hek293, 10 µM
T1 sequence (P37088 whole entry): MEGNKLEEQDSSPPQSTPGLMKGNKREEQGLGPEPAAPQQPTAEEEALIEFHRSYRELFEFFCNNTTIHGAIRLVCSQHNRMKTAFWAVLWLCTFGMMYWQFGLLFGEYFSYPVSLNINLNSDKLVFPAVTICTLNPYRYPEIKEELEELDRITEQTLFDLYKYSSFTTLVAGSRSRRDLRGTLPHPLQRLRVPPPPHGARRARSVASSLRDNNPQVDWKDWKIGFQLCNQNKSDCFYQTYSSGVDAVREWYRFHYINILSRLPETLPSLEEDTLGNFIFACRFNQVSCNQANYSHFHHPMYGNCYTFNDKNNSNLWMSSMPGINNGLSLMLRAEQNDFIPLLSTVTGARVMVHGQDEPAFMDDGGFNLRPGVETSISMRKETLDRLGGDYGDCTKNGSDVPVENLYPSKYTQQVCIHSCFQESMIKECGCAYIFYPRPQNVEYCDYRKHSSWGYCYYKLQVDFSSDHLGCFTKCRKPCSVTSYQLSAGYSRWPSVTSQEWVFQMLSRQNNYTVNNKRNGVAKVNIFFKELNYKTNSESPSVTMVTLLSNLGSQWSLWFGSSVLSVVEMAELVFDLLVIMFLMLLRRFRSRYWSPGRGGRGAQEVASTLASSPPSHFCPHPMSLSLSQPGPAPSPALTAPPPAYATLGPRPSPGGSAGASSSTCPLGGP
How it was run: (§2)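 HEK-293 cells transfected with human ENaC α, β and γ cDNA together, plated at 20 000 cells/well, incubated overnight at 37 °C. Loaded with membrane-potential red dye for 30 min at 37 °C. Compound preincubated 5 min in HEPES-buffered salt solution (pH 7.4, 0.3% DMSO), then stimulated with 1 µM S-3969, read on FLIPR. Signal normalized to agonist alone (100%) and agonist plus 30 µM benzamil (0%). n = 4 wells.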

[3] = molecular target: T2, Epithelial sodium channel subunit beta (Homo sapiens, UniProt P51168); assay: Inhibition of S-3969-stimulated recombinant human ENaC beta subunit expressed in HEK293 cells at 10 uM preincubated for 5 mins followed by S-3969 stimulation by FLIPR assay; format: cell-based; settings: hek293, 10 µM; how it was run: as §2
T2 sequence (P51168 whole entry): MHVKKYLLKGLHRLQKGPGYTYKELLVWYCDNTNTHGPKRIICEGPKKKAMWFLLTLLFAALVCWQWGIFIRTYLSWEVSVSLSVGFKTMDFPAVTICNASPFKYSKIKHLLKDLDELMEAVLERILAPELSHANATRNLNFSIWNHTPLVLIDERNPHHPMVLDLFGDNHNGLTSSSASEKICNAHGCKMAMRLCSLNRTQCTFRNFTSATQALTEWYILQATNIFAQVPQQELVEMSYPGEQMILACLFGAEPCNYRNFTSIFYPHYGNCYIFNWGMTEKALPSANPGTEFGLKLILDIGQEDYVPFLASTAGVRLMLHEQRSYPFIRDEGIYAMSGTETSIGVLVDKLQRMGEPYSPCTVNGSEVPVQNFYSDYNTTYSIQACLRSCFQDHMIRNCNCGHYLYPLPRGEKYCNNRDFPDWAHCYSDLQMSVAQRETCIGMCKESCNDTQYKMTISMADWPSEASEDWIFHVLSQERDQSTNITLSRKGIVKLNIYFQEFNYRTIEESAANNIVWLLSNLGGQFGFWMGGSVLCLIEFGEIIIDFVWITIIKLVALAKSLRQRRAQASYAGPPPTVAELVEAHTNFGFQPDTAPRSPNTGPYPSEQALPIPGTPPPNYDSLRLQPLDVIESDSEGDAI

[4] = molecular target: T3, Epithelial sodium channel subunit gamma (Homo sapiens, UniProt P51170); assay: Inhibition of S-3969-stimulated recombinant human ENaC gamma subunit expressed in HEK293 cells at 10 uM preincubated for 5 mins followed by S-3969 stimulation by FLIPR assay; format: cell-based; settings: hek293, 10 µM; how it was run: as §2
T3 sequence (P51170 whole entry): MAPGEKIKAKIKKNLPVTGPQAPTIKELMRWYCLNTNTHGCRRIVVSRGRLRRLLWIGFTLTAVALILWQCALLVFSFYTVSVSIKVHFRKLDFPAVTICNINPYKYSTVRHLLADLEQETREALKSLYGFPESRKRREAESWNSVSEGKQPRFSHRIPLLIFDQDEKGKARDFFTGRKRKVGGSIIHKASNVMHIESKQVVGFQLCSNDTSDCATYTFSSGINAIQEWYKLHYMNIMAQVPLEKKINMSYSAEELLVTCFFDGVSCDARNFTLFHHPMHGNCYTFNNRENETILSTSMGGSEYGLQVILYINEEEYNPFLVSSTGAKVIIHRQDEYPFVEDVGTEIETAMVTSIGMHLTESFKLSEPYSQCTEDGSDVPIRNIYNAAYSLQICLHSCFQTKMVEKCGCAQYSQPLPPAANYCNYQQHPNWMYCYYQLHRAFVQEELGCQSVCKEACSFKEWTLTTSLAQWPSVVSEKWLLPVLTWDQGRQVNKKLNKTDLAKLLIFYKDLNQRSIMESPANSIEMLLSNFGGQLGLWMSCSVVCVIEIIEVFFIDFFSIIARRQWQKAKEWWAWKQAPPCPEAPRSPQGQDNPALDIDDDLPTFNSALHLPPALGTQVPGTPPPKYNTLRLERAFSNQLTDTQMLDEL

Compound | Ki [1] | also measured
N=C(N)NC(=O)c1nc(-c2ccccc2)c(N2CCCCCC2)nc1N | 5.02 µM | –
N=C(N)NC(=O)c1nc(-c2ccoc2)c(N2CCCCCC2)nc1N | 0.166 µM | –
Nc1ccn([C@@H]2O[C@H](CO)[C@@H](O)C2(F)F)c(=O)n1 | – | Activity (Homo sapiens): Active; Activity (ASPC1): Active
COc1ncc(-c2nc(C(=O)NC(=N)N)c(N)nc2N2CCCCCC2)c(OC)n1 | 0.042 µM | –
N=C(N)NC(=O)c1nc(-c2cc3ccccc3s2)c(N2CCCCCC2)nc1N | 3.31 µM | –
N=C(N)NC(=O)c1nc(-c2cnc(NCCO)nc2)c(N2CCCCCC2)nc1N | 0.041 µM | –
N=C(N)NC(=O)c1nc(-c2ccco2)c(N2CCCCCC2)nc1N | 0.156 µM | –
N=C(N)NC(=O)c1nc(-c2cc3ccccc3[nH]2)c(N2CCCCCC2)nc1N | 5.67 µM | inhibition (INH) [2]: Not Active; inhibition (INH) [3]: Not Active; inhibition (INH) [4]: Not Active
N=C(N)NC(=O)c1nc(-c2ccc3c(c2)OCO3)c(N2CCCCCC2)nc1N | 0.934 µM | –
N=C(N)NC(=O)c1nc(-c2ccc(C(F)(F)F)cc2)c(N2CCCCCC2)nc1N | 4.26 µM | inhibition (INH) [2]: Not Active; inhibition (INH) [3]: Not Active; inhibition (INH) [4]: Not Active
N=C(N)NC(=O)c1nc(-c2cnc(N)nc2)c(N2CCCCCC2)nc1N | 0.021 µM | –
N=C(N)NC(=O)c1nc(-c2cccs2)c(N2CCCCCC2)nc1N | 2.42 µM | –
N=C(N)NC(=O)c1nc(-c2cccnc2F)c(N2CCCCCC2)nc1N | 1.78 µM | –
